Tests used:
[1] = tested on: Hepatitis C virus; test: Antiviral activity against HCV subtype 1a in human Huh7.5 cells expressing subgenomic HCV replicons and coexpressing luciferase reporter gene; assay type: functional, cell-based, Hepacivirus hominis; conditions: Huh-7
Summary of the method: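 Stable Huh7.5 lines carrying genotype 1a or 1b subgenomic replicons with luciferase reporter, made by RNA electroporation and G418 selection. Assay run in phenol red-free DMEM without G418, sixteen half-log compound dilutions, in triplicate. Luciferase signal read after 72 h relative to DMSO controls, giving EC50.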

[2] = Cytotoxicity against human MT4 cells by CDCF probe based assay; assay type: cell-based
[3] = target: T1, Solute carrier organic anion transporter family member 1B1 (Homo sapiens, UniProt Q9Y6L6); test: Inhibition of OATP1B1 (unknown origin) expressed in HEK293 cells using [3H]estradiol-17beta-glucuronide substrate; assay type: ADME, cell-based
T1 sequence (Q9Y6L6 whole entry): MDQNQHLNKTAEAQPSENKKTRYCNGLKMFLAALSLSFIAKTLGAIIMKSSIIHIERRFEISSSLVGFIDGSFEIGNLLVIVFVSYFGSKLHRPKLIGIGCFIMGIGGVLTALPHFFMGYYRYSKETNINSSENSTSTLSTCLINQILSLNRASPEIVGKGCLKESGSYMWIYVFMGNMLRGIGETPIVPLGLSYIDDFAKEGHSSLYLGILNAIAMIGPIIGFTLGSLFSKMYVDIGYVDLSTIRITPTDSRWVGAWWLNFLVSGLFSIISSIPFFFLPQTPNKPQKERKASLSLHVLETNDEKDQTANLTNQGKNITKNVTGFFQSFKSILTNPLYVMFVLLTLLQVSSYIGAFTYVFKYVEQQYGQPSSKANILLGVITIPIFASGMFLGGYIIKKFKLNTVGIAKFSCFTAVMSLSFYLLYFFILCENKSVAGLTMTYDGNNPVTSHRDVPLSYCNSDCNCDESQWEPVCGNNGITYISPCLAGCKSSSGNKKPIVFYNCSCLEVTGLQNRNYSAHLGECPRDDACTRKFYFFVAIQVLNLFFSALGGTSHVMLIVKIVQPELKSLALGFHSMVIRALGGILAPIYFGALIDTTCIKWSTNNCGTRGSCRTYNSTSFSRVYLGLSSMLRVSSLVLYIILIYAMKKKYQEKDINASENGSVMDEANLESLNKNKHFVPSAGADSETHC
Summary of the method: (§1)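 Recombinant OATP1B1 or OATP1B3 expressed in HEK293 cells, with [3H]estradiol-17β-glucuronide as substrate; IC50 determined.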

[4] = target: T2, Solute carrier organic anion transporter family member 1B3 (Homo sapiens, UniProt Q9NPD5); test: Inhibition of OATP1B3 (unknown origin) expressed in HEK293 cells using [3H]estradiol-17beta-glucuronide substrate; assay type: ADME, cell-based; summary of the method: as §1
T2 sequence (Q9NPD5 whole entry): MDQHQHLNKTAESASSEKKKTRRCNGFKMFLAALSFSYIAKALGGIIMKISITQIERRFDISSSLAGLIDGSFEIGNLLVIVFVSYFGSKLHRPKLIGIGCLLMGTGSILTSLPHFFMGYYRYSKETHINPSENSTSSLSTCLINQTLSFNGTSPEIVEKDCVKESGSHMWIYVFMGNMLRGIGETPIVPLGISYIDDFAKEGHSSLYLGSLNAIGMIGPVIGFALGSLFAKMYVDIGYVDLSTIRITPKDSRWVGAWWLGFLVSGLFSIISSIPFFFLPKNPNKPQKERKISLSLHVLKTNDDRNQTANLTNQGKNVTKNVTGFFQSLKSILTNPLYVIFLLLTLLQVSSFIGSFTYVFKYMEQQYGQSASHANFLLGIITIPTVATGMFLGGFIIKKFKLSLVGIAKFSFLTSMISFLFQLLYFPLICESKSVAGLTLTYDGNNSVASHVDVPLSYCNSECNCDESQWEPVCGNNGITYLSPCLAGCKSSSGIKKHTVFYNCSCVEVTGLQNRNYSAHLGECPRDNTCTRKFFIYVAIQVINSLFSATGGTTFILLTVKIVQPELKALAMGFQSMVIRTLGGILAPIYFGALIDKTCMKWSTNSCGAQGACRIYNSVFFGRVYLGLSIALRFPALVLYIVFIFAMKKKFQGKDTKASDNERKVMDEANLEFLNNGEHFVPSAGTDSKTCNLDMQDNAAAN

[5] = target: ATP-binding cassette sub-family C member 2 (Homo sapiens, UniProt Q92887); test: Inhibition of human MRP2 expressed in Sf9 cells inside out vesicles using CDCF substrate
Summary of the method: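 Inside-out vesicles from baculovirus-infected Sf9 cells expressing hMRP2, with CDCF as probe. ATP-dependent uptake taken as uptake with ATP minus uptake with AMP. Remaining activity calculated as uptake with inhibitor divided by uptake without, and the inhibition value derived from that.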

[6] = target: Bile salt export pump (Homo sapiens, UniProt O95342); test: Inhibition of BSEP (unknown origin) expressed in HEK293 cells using [3H]taurocholic acid substrate; assay type: ADME, cell-based
Summary of the method: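 BSEP activity in HEK293 cells, measured with [3H]taurocholic acid uptake as substrate; IC50 reported.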

[7] = target: T3, Broad substrate specificity ATP-binding cassette transporter ABCG2 (Homo sapiens, UniProt Q9UNQ0); test: Inhibition of BCRP (unknown origin) expressed in T8 cells using Bodipy FL-prazosin substrate; assay type: ADME, cell-based
T3 sequence (Q9UNQ0 whole entry): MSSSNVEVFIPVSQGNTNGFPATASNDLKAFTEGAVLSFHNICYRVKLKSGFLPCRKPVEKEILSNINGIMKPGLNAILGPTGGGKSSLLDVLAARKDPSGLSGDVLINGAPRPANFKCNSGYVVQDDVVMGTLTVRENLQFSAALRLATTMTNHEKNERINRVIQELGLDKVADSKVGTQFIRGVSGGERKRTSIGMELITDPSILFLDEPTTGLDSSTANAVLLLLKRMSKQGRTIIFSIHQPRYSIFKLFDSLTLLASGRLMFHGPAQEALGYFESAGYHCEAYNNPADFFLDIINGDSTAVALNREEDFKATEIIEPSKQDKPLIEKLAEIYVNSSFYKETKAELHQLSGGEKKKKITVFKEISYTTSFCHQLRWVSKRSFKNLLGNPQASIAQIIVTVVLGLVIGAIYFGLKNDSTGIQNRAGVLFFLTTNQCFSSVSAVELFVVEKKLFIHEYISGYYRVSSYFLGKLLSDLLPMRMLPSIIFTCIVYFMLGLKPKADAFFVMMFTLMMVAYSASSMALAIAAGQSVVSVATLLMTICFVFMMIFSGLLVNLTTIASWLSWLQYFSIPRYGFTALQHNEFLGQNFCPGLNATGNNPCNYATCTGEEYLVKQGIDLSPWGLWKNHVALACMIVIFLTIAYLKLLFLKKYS
Summary of the method: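 BCRP activity in T8 cells, measured with Bodipy FL-prazosin as substrate; IC50 reported.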

[8] = target: ATP-dependent translocase ABCB1 (Homo sapiens, UniProt P08183); test: Inhibition of MDR1 (unknown origin) expressed in MDA T0.3 cells using rhodamine 123 substrate; assay type: ADME, cell-based
Summary of the method: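 MDR1 activity in MDA T0.3 cells, measured with rhodamine 123 as substrate; IC50 reported.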

[9] = AUC in rat blood at 25 mg/kg, po after 72 hrs; assay type: ADME, organism-based; parameters: time < 72 hr, dose 25 mg/kg, route oral; conditions: whole blood
Summary of the method: (§2)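 Oral dosing as a solution in MEPC: rat 25 mg/kg, dog 1 mg/kg. Blood and plasma collected separately over 0−72 h and AUC computed for each matrix.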

[10] = AUC in rat plasma at 25 mg/kg, po after 72 hrs; assay type: ADME, organism-based; parameters: time < 72 hr, dose 25 mg/kg, route oral; summary of the method: as §2

Chain of ATP-dependent translocase ABCB1 (P08183 whole entry): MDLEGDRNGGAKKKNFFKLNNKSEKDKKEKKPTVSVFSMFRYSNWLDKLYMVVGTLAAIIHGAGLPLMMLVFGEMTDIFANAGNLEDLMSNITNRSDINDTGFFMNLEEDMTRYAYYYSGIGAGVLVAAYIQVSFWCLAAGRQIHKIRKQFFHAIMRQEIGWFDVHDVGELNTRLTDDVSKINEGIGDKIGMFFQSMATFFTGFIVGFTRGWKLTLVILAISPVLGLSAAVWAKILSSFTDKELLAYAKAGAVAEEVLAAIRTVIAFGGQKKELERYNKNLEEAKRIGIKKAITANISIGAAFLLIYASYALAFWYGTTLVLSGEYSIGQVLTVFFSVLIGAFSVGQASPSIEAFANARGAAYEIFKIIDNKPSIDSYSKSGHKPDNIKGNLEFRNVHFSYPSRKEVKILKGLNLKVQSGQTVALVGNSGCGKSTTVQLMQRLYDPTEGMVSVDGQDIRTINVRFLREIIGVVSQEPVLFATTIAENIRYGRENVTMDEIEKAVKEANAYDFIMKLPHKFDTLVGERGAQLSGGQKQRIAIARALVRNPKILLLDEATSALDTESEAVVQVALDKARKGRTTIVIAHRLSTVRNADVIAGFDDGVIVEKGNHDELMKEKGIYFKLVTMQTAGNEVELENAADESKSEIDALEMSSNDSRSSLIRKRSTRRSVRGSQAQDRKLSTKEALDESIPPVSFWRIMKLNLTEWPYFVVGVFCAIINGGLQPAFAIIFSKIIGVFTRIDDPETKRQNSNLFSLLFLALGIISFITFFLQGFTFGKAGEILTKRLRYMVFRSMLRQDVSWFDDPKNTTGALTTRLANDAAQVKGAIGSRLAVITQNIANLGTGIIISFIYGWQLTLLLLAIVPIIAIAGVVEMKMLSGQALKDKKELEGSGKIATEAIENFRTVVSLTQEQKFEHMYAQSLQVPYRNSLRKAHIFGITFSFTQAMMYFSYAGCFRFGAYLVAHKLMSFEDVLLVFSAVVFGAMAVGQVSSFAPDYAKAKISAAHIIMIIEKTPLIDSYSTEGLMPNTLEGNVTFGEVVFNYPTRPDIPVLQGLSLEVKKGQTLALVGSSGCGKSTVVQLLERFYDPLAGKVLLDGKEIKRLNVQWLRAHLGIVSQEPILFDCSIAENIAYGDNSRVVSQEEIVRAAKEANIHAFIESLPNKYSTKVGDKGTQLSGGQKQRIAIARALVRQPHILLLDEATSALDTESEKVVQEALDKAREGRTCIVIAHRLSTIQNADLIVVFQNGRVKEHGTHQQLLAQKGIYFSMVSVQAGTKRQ
Chain of Bile salt export pump (O95342 whole entry): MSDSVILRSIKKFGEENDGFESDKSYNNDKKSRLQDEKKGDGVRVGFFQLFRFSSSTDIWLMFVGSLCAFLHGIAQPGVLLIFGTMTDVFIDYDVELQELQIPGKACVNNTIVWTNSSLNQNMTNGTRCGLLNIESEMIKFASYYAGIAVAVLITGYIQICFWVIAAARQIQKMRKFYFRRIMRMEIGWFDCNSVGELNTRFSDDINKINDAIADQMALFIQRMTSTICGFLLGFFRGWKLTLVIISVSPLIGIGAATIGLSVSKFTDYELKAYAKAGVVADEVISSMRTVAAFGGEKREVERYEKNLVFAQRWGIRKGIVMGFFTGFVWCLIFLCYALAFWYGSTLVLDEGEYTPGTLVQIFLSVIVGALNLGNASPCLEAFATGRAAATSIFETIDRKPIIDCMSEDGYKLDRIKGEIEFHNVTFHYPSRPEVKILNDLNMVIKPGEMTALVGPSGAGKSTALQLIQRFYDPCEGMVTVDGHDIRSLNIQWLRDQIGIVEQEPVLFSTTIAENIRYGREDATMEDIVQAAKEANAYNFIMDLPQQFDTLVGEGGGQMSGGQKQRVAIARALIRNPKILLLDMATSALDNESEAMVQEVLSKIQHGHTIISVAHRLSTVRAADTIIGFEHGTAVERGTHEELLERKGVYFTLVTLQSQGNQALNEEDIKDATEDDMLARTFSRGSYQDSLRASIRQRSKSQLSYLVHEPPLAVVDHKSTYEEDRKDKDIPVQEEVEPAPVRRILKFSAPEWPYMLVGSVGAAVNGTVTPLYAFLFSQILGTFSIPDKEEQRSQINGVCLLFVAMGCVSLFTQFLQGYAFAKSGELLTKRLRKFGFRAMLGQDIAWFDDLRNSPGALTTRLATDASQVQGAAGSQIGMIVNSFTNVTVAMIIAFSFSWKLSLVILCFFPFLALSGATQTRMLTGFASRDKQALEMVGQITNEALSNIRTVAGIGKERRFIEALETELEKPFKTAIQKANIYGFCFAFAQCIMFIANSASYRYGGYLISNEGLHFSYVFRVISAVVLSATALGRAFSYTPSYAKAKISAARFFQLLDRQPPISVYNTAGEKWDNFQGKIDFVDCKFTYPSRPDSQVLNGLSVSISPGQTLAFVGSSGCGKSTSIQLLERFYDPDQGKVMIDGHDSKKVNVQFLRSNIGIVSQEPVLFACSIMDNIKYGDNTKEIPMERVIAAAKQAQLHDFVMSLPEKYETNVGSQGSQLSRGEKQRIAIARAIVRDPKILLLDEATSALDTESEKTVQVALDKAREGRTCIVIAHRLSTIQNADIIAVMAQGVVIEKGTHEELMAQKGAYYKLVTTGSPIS
Chain of ATP-binding cassette sub-family C member 2 (Q92887 whole entry): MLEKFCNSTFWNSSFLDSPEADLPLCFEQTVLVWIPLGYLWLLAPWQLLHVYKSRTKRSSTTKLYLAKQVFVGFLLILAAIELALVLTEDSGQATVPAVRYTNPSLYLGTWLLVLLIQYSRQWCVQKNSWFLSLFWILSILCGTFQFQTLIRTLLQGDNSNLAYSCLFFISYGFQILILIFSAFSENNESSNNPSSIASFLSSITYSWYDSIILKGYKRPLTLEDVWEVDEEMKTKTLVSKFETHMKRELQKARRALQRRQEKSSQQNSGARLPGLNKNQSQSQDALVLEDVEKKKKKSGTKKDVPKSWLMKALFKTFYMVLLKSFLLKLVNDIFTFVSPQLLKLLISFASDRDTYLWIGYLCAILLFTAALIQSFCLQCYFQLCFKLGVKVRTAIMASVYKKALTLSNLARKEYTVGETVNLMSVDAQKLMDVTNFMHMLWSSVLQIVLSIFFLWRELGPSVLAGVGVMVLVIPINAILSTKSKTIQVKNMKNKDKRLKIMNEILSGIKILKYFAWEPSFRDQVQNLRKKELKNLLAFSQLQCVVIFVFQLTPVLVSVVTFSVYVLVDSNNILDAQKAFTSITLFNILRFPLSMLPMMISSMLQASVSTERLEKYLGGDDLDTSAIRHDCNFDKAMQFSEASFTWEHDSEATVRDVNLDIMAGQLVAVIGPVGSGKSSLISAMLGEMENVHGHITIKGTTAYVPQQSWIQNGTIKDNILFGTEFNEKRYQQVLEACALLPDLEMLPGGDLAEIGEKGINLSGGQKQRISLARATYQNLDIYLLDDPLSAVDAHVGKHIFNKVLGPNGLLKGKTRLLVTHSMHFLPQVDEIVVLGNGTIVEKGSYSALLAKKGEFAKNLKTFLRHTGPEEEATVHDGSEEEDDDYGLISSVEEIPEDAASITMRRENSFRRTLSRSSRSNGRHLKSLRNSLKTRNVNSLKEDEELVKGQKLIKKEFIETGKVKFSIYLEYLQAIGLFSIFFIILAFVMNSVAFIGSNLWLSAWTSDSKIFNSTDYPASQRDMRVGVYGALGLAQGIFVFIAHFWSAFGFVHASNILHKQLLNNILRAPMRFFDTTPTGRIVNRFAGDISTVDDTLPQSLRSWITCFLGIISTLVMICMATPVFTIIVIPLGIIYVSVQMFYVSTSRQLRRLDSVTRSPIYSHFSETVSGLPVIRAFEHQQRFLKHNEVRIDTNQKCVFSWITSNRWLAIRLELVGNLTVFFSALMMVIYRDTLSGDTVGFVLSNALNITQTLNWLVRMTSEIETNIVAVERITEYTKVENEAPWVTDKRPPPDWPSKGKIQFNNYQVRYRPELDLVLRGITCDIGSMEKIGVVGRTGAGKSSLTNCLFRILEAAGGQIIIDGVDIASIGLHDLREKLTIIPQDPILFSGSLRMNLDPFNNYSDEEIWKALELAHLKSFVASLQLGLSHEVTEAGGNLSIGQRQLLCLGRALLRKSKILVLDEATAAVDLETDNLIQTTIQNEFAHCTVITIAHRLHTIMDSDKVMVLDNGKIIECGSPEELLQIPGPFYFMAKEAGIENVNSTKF

| EC50 [1] | IC50 [3] | IC50 [4] | Ki [5] | IC50 [7] | IC50 [8] | AUC at 72 h [9] | AUC at 72 h [10] | Structure (SMILES) | CC50 [2] | IC50 [6] |
| --- | --- | --- | --- | --- | --- | --- | --- | --- | --- | --- |
| 0.07 µM | 1.2 µM | 0.88 µM | 140 µM | > 25 µM | 6.3 µM | 58.4 µM·h | 5.8 µM·h | C/C=C/C[C@@H](C)[C@@H](O)[C@H]1C(=O)N[C@@H](CC)C(=O)N(C)[C@H](C)C(=O)N(C)[C@@H]([C@@H](C)CN2CCN(CCOC)CC2)C(=O)N[C@@H](C(C)C)C(=O)N(C)[C@@H](CC(C)C)C(=O)N[C@@H](C)C(=O)N[C@H](C)C(=O)N(C)[C@@H](CC(C)C)C(=O)N(C)[C@@H](CC(C)C)C(=O)N(C)[C@@H](C(C)C)C(=O)N1C | > 50 µM | 1.6 µM |
| 0.07 µM | 0.18 µM | 0.22 µM | 18 µM | 2.5 µM | 0.59 µM | 22.1 µM·h | 2.3 µM·h | C/C=C/C[C@@H](C)[C@@H](O)[C@H]1C(=O)N[C@@H](CC)C(=O)N(C)[C@H](C)C(=O)N(CC)[C@@H](C(C)C)C(=O)N[C@@H](C(C)C)C(=O)N(C)[C@@H](CC(C)C)C(=O)N[C@@H](C)C(=O)N[C@H](C)C(=O)N(C)[C@@H](CC(C)C)C(=O)N(C)[C@@H](CC(C)C)C(=O)N(C)[C@@H](C(C)C)C(=O)N1C [ALISPORIVIR] | > 20 µM | 0.11 µM |

Source: ChEMBL document CHEMBL3351593, “Potent nonimmunosuppressive cyclophilin inhibitors with improved pharmaceutical properties and decreased transporter inhibition” (J Med Chem, 2014)
